Assay results gathered from unrelated publications.
Protocols differ between the studies behind these lines.
SMO: Protein smoothened (SMO, Homo sapiens, UniProt Q99835)
MAPK15: Mitogen-activated protein kinase 15 (MAPK15, Homo sapiens, UniProt Q8TD08)

Structure (SMILES) | target | assay | conditions | quantity | value
O=C(Nc1cccnn1)N1CCN([C@@H]2CCOc3cc(C(F)(F)F)ccc32)CC1 | Peroxisome proliferator-activated receptor gamma (PPARG, Homo sapiens, UniProt P37231) | cell-free assay | 20 µM | inhibition | 18%
C#Cc1n[nH]c2c(-c3cn(C(C)c4ccccn4)c(=O)[nH]c3=O)cc(F)cc12 (centres unmarked) | Fibroblast growth factor receptor 2 (FGFR2, Homo sapiens, UniProt P21802) | enzyme activity, inhibitor | 1 µM | inhibition | -6%
Cc1cnc(-c2cc(N3CCN(C(=O)CCS(C)(=O)=O)CC3)ncc2Cl)c(C)c1 | SMO | GTPγS binding, agonist, radiometric | cell membranes | Emax | -60.4%
COc1ncccc1-c1cnn2ccc(N3CCN(C(=O)OC(C)C)CC3)nc12 | MAPK15 | binding, competition with immobilised ligand | 1 µM | remaining binding | 78%
CC1=C2C[C@H]3[C@@H](CC=C4C[C@@H](O)CC[C@@]43C)[C@@H]2CC[C@]12O[C@@H]1C[C@H](C)CN[C@H]1[C@H]2C | Protein smoothened (SMO, Homo sapiens, UniProt Q99835, D473H) | GTPγS binding, agonist, radiometric | cell membranes | Emax | -107%
CCN(CC)CCCC[C@H](NC(=O)[C@H](CC(C)C)NC(=O)[C@H](C)NC(=O)[C@H](Cc1ccccc1)NC(=O)c1ccc(C(C)(C)C)cc1)C(=O)N[C@@H](CO)C(=O)OC | Histone-lysine N-methyltransferase 2A (KMT2A, Homo sapiens, UniProt Q03164) | thermal stability, DSF | 25 µM | ΔTm | 0.04 °C
CC(=O)N[C@@H](CC(=O)O)C(=O)N[C@@H](CC(N)=O)C(=O)N[C@@H](CC(C)C)C(=O)N[C@H](C=O)CC(=O)O | Caspase-3 (CASP3, Homo sapiens, UniProt P42574) | enzyme activity, inhibitor | 1 nM | inhibition | 10%
Nc1ncc(-c2nc(N3CCOCC3)nc(N3CCOCC3)n2)c(C(F)F)n1 | MAPK15 | binding, competition with immobilised ligand | 10 µM | remaining binding | 100%
Cc1ncc(C)n2nc(/C=C/c3nc(N4CCCC4)cc(N4CCOCC4)n3)nc12 | Angiotensin-converting enzyme (ACE, Homo sapiens, UniProt P12821) | enzyme activity, inhibitor | 10 µM | inhibition | -13%
COc1cc(C(=O)NC(N)=Nc2ccc(C)c(NC(=O)c3ccc(-c4ccccc4)cc3)c2)cc(OC)c1OC | SMO | GTPγS binding, agonist, radiometric | cell membranes | Emax | -88.6%
Cc1nn(C)cc1-c1nc2c(N3CCN(Cc4ccc(Cl)cc4)CC3)c(Cl)cnc2[nH]1 | MAPK15 | binding, competition with immobilised ligand | 1 µM | remaining binding | 8.2%
